Key:
Type in all cases: biochemical
R24M PTP1B = target: T1, R24M PTP1B (Homo sapiens, UniProt P18031, R24M); experiment: PTP assay, R24M PTP1B; conditions: for Km / kcat / kcat/KM x 10^7: R24M PTP1B aa 1–321, pH 7.4; for WT/R24M: ratio of kcat/KM, WT over R24M PTP1B (fold reduction by the mutation)
T1 sequence (P18031 1-321 R24M): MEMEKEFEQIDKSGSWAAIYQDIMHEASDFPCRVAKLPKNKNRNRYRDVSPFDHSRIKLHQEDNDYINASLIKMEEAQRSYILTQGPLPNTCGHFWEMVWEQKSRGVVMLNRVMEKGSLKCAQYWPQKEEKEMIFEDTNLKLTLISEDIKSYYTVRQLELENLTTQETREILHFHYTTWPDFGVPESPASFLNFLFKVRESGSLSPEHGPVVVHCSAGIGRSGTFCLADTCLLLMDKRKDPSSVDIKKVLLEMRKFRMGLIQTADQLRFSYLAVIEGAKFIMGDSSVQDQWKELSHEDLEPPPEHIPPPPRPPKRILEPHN
Outline: (§1)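 E. coli-expressed catalytic domains were used: wild-type, R24M or R47E PTP1B (aa 1–321), and SHP-1 (aa 205–595). Reactions started with PTP (0.5–20000 nM final) and dephosphorylation was monitored continuously at 282 nm. kcat, KM and kcat/KM came from initial-rate fits (Michaelis–Menten, or V = kcat[E][S]/KM when KM >> [S]) or from fits of progress curves.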

R47E PTP1B = target: T2, R47E PTP1B (Homo sapiens, UniProt P18031, R47E); experiment: PTP assay, R47E PTP1B; conditions: for Km / kcat / kcat/KM x 10^7: R47E PTP1B aa 1–321, pH 7.4; for WT/R47E: ratio of kcat/KM, WT over R47E PTP1B (fold decrease by the mutation)
T2 sequence (P18031 1-321 R47E): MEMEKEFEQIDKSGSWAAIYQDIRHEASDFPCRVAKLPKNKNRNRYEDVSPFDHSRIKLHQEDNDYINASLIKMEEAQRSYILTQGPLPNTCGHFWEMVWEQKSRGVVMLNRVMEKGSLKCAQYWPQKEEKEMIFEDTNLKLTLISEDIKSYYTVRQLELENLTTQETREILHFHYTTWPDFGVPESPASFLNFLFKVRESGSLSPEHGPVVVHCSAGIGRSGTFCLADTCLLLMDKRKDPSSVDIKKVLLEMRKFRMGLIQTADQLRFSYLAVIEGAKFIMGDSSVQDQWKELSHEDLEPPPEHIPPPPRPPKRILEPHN
Outline: as §1

PTP1B = target: T3, PTP1B (Homo sapiens, UniProt P18031); experiment: PTP assay, wild-type PTP1B; conditions: for kcat/KM x 10^7: WT PTP1B aa 1–321, pH 7.4; for kcat/KM x10^6: WT catalytic domain aa 1–321, 100 mM HEPES pH 7.4, monitored at 282 nm
T3 sequence (P18031 1-321): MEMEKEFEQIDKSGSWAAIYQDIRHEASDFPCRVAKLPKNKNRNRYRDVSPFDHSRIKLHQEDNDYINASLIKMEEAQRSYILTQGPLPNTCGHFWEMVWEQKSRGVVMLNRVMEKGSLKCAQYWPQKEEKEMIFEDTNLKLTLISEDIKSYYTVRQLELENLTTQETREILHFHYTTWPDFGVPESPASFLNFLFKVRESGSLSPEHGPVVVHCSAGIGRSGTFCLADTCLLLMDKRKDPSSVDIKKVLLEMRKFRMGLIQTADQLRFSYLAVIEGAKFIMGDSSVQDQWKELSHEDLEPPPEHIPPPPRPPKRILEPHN
Outline: as §1

PTP-PEST = target: T4, PTP-PEST (Homo sapiens, UniProt Q05209); experiment: PTP assay with pY peptide substrates, PTP-PEST; conditions: catalytic domain; pH 7.4
T4 sequence (Q05209 5-300): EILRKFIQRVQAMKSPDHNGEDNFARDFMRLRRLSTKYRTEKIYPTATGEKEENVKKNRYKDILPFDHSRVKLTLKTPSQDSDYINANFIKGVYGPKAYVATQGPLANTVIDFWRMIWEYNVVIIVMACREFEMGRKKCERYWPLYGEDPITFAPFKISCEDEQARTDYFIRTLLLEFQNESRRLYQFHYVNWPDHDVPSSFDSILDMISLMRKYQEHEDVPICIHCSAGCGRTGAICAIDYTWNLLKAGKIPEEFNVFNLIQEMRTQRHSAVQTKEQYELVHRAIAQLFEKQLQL

| Substance | Km (R24M PTP1B) | kcat (R24M PTP1B) | kcat/KM x 10^7 (R24M PTP1B) | WT/R24M (R24M PTP1B) | Km (R47E PTP1B) | kcat (R47E PTP1B) | kcat/KM x 10^7 (R47E PTP1B) | WT/R47E (R47E PTP1B) | kcat/KM x 10^7 (PTP1B) | kcat/KM x10^6 (PTP1B) | increased PTP1B activity by R24M mutation (R24M PTP1B; R24M relative to WT) | increased PTP1B activity by R47E mutation (R47E PTP1B; R47E relative to WT) | kcat/KM (PTP-PEST) |
| --- | --- | --- | --- | --- | --- | --- | --- | --- | --- | --- | --- | --- | --- |
| AApYAAADD | 8.7 ± 0.4 µM | 37 ± 1 s⁻¹ | 0.43 x 10^7 M^−1 s^−1 | 2.3 | 10 ± 1 µM | 35 ± 1 s⁻¹ | 0.35 x 10^7 M^−1 s^−1 | 2.8 | 0.97 x 10^7 M^−1 s^−1 | – | – | – | – |
| AApYAADDA | 6.9 ± 0.1 µM | 38 ± 1 s⁻¹ | 0.55 x 10^7 M^−1 s^−1 | 2.0 | 11 ± 2 µM | 36 ± 2 s⁻¹ | 0.32 x 10^7 M^−1 s^−1 | 3.4 | 1.1 x 10^7 M^−1 s^−1 | – | – | – | – |
| AApYADDAA | 6.4 ± 0.2 µM | 38 ± 1 s⁻¹ | 0.59 x 10^7 M^−1 s^−1 | 2.4 | 12 ± 1 µM | 34 ± 1 s⁻¹ | 0.29 x 10^7 M^−1 s^−1 | 4.8 | 1.4 x 10^7 M^−1 s^−1 | – | – | – | – |
| AApYDDAAA | – | – | 0.027 x 10^7 M^−1 s^−1 | 16 | 34 ± 2 µM | 33 ± 2 s⁻¹ | 0.097 x 10^7 M^−1 s^−1 | 4.4 | 0.43 x 10^7 M^−1 s^−1 | – | – | – | – |
| AApYDDIDE | 37 ± 1 µM | 42 ± 1 s⁻¹ | 0.11 x 10^7 M^−1 s^−1 | 10 | 56 ± 2 µM | 43 ± 1 s⁻¹ | 0.076 x 10^7 M^−1 s^−1 | 14 | 1.1 x 10^7 M^−1 s^−1 | 11 x10^6 M^−1 s^−1 | – | – | – |
| AApYIRKRA | 52 ± 3 µM | 34 ± 1 s⁻¹ | 0.065 x 10^7 M^−1 s^−1 | 0.62 | 89 ± 3 µM | 34 ± 2 s⁻¹ | 0.038 x 10^7 M^−1 s^−1 | 1.1 | 0.042 x 10^7 M^−1 s^−1 | – | 1.6 fold | – | – |
| AApYWAYDD | – | – | – | – | – | – | – | – | – | 15 x10^6 M^−1 s^−1 | – | – | – |
| ARKRIpYAA | – | – | – | – | 31 ± 4 µM | 37 ± 2 s⁻¹ | 0.12 x 10^7 M^−1 s^−1 | 0.21 | 0.025 x 10^7 M^−1 s^−1 | – | – | 5 fold | – |
| Ac-AApYDLDEY-NH2 | – | – | – | – | – | – | – | – | – | 18 x10^6 M^−1 s^−1 | – | – | 1.3e+08 M⁻¹ s⁻¹ |
| Ac-ASSDEpYAA-NH2 | 3.8 ± 0.2 µM | 32 ± 1 s⁻¹ | 0.84 x 10^7 M^−1 s^−1 | 2.0 | 32 ± 1 µM | 31 ± 1 s⁻¹ | 0.097 x 10^7 M^−1 s^−1 | 18 | 1.7 x 10^7 M^−1 s^−1 | 17 x10^6 M^−1 s^−1 | – | – | 7.2e+06 M⁻¹ s⁻¹ |

— publication PMC3954597 (Biochemistry, 2014)
